Tests used:
[1] = system: Drosophila first instar larvae; experiment: Liquid food feeding assay; format: in vivo, Drosophila melanogaster; conditions: for dose-response verification: 14 secondary screen hits chosen for dose-response curve
Drosophila larvae [2] = experiment: Solid food feeding assay; format: in vivo, Drosophila melanogaster
In short: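 Larvae aged 0–2 h were fed 17 h at 25°C and 70% humidity on cornmeal-agar-molasses food containing 0.05% bromophenol blue plus solvent or test compound. Individual larvae were imaged, and digestive-tract optical density was measured. Values were normalized to same-day solvent-treated larvae and reported as mean ± s.e.m.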

Drosophila larvae [3] = experiment: Larval locomotion; format: in vivo, Drosophila melanogaster
5-HT1A = target: T1, 5-HT1A (Drosophila melanogaster, UniProt P28285); experiment: Calcium imaging of receptor expressed in HEK-293T cells; format: cell-based; conditions: 100 μM metitepine; stated for all 5-HT receptors
T1 sequence (P28285 1-834): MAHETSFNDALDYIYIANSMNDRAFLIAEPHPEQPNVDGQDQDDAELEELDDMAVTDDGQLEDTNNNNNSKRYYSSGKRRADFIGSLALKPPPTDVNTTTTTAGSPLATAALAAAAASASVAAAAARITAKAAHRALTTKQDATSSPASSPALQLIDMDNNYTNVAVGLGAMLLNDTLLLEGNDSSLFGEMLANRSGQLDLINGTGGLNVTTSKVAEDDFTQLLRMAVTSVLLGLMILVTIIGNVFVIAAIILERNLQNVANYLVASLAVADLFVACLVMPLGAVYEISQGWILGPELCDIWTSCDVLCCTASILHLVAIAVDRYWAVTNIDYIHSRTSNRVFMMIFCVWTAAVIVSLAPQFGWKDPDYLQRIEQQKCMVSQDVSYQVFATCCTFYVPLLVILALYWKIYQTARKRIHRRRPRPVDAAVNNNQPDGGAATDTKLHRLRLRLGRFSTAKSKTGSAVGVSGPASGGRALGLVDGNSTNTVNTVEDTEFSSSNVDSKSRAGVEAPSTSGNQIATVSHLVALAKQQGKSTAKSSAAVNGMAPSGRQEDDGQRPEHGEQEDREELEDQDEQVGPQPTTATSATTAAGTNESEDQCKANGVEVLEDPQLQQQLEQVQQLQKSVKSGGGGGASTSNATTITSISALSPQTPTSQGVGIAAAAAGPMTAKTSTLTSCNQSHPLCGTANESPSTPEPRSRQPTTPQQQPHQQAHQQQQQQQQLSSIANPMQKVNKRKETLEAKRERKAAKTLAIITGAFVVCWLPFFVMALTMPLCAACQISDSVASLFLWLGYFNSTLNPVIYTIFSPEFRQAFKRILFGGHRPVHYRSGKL

5-HT1B = target: T2, 5-HT1B (Drosophila melanogaster, UniProt P28286); experiment: as above; format: cell-based
T2 sequence (P28286 1-617): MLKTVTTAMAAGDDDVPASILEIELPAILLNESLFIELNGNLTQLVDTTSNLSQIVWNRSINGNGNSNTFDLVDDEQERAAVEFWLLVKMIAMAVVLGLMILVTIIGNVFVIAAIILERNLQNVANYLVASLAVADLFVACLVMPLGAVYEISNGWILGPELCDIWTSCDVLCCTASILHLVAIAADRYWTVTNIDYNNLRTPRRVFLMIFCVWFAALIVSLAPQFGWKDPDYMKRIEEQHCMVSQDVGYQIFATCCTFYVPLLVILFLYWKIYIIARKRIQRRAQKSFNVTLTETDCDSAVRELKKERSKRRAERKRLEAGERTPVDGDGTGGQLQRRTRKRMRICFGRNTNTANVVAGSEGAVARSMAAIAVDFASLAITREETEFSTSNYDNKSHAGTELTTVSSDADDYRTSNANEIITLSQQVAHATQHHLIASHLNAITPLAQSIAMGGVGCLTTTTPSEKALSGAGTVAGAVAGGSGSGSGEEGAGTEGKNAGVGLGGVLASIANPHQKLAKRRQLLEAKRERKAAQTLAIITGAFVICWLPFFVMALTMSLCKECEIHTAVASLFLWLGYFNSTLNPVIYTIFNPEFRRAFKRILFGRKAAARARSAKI

5-HT2A = target: T3, 5-HT2A (Drosophila melanogaster, UniProt Q9VN38); experiment: as above; format: cell-based; conditions: 100 μM metitepine; stated for all 5-HT receptors
T3 sequence (Q9VN38 1-868): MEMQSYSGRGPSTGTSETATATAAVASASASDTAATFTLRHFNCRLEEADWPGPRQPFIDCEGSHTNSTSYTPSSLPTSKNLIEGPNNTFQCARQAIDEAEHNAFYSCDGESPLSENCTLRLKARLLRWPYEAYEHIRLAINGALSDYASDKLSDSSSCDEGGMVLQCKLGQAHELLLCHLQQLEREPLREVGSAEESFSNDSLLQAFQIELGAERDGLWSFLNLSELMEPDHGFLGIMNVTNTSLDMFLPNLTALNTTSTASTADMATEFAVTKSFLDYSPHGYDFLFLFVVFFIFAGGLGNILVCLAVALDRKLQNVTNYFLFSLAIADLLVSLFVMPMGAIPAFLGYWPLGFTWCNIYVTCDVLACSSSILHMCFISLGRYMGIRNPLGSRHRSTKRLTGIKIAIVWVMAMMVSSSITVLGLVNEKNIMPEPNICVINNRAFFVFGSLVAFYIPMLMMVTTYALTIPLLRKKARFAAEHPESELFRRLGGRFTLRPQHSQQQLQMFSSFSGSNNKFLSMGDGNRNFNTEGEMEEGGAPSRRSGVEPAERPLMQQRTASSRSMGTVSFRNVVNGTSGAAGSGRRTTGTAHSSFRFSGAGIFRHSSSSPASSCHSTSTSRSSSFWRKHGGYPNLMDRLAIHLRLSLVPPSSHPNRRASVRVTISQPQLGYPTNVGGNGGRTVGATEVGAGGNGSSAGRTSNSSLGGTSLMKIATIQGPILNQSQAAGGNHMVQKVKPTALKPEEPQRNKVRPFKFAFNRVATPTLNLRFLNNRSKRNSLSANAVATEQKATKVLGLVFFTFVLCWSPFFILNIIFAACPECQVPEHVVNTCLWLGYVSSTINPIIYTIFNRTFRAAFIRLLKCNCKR

5-HT2B = target: T4, 5-HT2B (Drosophila melanogaster, UniProt Q8INQ6); experiment: as above; format: cell-based; conditions: 100 μM metitepine; stated for all 5-HT receptors
T4 sequence (Q8INQ6 1-904): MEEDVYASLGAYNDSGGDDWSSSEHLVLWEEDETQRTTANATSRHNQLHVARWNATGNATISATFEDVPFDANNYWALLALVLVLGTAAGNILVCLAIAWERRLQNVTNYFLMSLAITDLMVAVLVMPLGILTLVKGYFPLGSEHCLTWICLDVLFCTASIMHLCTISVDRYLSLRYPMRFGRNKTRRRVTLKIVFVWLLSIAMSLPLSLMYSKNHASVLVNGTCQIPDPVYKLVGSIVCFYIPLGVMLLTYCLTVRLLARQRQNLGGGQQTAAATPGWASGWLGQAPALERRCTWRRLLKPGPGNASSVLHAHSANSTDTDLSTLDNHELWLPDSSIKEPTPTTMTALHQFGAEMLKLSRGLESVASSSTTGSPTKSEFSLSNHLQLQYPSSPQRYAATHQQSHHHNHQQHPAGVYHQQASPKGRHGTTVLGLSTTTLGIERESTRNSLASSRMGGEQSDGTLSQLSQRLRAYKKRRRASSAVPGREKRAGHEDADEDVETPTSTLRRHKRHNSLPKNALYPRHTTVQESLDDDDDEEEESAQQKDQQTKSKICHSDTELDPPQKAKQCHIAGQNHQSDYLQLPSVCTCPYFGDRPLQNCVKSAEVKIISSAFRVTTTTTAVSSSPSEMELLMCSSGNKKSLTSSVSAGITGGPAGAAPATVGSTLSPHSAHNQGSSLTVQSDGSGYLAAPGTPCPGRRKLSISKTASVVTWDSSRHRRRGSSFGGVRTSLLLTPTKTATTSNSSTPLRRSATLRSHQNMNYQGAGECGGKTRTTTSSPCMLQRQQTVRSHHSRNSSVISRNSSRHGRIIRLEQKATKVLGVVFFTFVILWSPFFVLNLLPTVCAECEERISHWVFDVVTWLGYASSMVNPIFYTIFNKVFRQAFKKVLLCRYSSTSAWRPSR

5-HT7 = target: T5, 5-HT7 (Drosophila melanogaster, UniProt P20905); experiment: as above; format: cell-based; conditions: 100 μM metitepine; stated for all 5-HT receptors
T5 sequence (P20905 1-564): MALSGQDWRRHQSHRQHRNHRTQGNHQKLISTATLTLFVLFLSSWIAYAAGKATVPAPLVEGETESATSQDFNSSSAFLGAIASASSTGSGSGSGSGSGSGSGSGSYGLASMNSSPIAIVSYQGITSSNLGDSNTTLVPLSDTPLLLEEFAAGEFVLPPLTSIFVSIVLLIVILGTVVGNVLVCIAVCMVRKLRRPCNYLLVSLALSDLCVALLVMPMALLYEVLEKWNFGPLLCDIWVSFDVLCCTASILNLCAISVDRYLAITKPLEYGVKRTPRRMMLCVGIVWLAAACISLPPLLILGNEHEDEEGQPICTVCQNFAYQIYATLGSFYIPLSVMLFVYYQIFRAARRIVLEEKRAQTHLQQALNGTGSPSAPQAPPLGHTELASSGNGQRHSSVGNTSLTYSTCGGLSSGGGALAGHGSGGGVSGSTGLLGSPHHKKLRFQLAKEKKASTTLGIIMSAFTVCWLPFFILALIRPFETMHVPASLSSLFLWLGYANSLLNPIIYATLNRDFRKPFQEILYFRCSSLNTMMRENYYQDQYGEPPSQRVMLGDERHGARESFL

HEK-293T cells = experiment: ATP control after metitepine treatment; format: cell-based; conditions: 100 μM metitepine; ATP activated all cells afterwards
C. elegans = conditions: different small molecule screen; cited from earlier work

CSc1ccc2c(c1)C(N1CCN(C)CC1)Cc1ccccc1S2 (centres unmarked) [Metitepine]
food accumulation immediately after exposure ([1]; 0-h recovery): reduced food accumulation
dose-response verification [1]: showed reliable dose-dependent responses
anorectic effect 4 hours after treatment ([1]; 4 h recovery): not evident
food intake 24 hours after treatment ([1]; 24 h recovery, rebound from drug-induced fasting): ate significantly more
threshold concentration for efficacy ([1]; liquid food with fluorescein, increasing effects at 50 and 100 μM): 10 µM
duration of anorectic effect after treatment ([1]; recovery time course after metitepine treatment): 2 h
solid food accumulation in digestive tract (Drosophila larvae [2]; cornmeal-agar-molasses diet with bromophenol blue, 100 μM (Fig. 3a)): accumulated less solid food
threshold efficacy dose (Drosophila larvae [2]; solid food with bromophenol blue, optical density of gut): 50 µM
crawling speed (Drosophila larvae [3]; 100 μM in solid food, 17 hours, agar surface): crawled at the same speed as solvent treated controls
responses to 5-HT in presence of drug (5-HT1A): dramatically suppressed or completely abolished
IC50 (5-HT1B): 58 µM
responses to 5-HT in presence of drug (5-HT1B; 100 μM metitepine, stated for all 5-HT receptors): dramatically suppressed or completely abolished
responses to 5-HT in presence of drug (5-HT2A): dramatically suppressed or completely abolished
responses to 5-HT in presence of drug (5-HT2B): dramatically suppressed or completely abolished
responses to 5-HT in presence of drug (5-HT7): dramatically suppressed or completely abolished
cell survival after treatment (HEK-293T cells): did not kill the cells
lifespan (C. elegans): extends lifespan

C[C@@H]1C[C@@H]([C@H](O)CC2CC(=O)NC(=O)C2)C(=O)[C@@H](C)C1 [cycloheximide]
feeding in pilot screen ([1]; pilot screen, tested individually at 20 μg/ml, data not shown): inhibited feeding

COC(=O)[C@H]1[C@H]2C[C@@H]3c4[nH]c5cc(OC)ccc5c4CCN3C[C@H]2C[C@@H](OC(=O)c2cc(OC)c(OC)c(OC)c2)[C@@H]1OC [Reserpine]
dose-response verification [1]: showed reliable dose-dependent responses
larval locomotion (Drosophila larvae [3]; at concentrations as low as 10 μM, data not shown): dramatically reduced larval locomotion
